Laboratory results reported in PMC4336584 (Chemistry & biology, 2015).
≈ marks a conversion by molar mass, not a printed value. Like-named read-outs stand apart in the source and are kept apart here.

Key:
HIV-1 (NL4.3 virus) [1] = details: 21 days bi-daily dosing at 100 mg/kg; ref Stoddart et al. [29]; cited from earlier work
[2] = Solubility analysis in PBS pH 7.4; assay type: physicochemical; details: pH 7.4, aqueous buffer, kinetic from dmso stock
HIV-1 (NL4.3 virus) [3] = experiment: SCID-hu Thy/Liv mouse model of HIV-1 infection; assay type: in vivo, SCID-hu Thy/Liv mice; details: oral bi-daily 14 days, 50 or 100 mg/kg/day
How it was run: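 Human fetal thymus and liver were coimplanted under the kidney capsule of male C.B-17 SCID mice aged 6–8 weeks. Implants were inoculated with NL4-3 by direct injection 18 weeks later; controls received medium. Groups of six received 50 or 100 mg/kg/day by twice-daily oral gavage from day −1 until implant collection 2 weeks post-inoculation. Implant cells were assayed for p24 (ELISA), viral RNA (bDNA) and CD3/CD4/CD8 thymocytes (flow cytometry). Results are means with SD.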

HIV-1 viral load = details: 14 days dosing, HIV/HCV co-infected patients; cited from earlier work
[4] = test system: HCV Huh7 Gt1a replicon (H77); experiment: HCV replicon antiviral assay, genotype 1a; assay type: cell-based; details: Hepatitis C virus, Huh-7, 72 h, read-out: HCV Huh7 Gt1a replicon EC50
How it was run: (§1)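 Subgenomic replicon cells were maintained at 37°C, 5% CO2 in DMEM with 10% FBS and 250 μg/ml G418. They were seeded at 5 × 10³ cells/well without G418. Next day, serial dilutions of compound in DMEM plus 5% FBS were added for 72 hr at 37°C. HCV RNA was measured by one-step TaqMan real-time RT-PCR, with ribosomal RNA as the cell-number/cytotoxicity control. EC50 was derived from both measurements.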

Cytostatic assay = assay type: cell-based; details: human, Huh 5-2 cells
[5] = Plasma protein binding analysis; assay type: in vitro ADME; details: human
[6] = test system: HepG2 cells stably replicating HBV; experiment: HBV antiviral assay in cells stably replicating HBV; assay type: cell-based; details: Hepatitis B virus, 72 h
How it was run: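 HepG2 cells stably replicating HBV were treated with test compound at 0.1, 1 or 10 μM, with DMSO as control, for 3 days. Supernatant was then removed and cells were retreated. After a further 72 hr, HBsAg and HBeAg were measured by ELISA and HBV DNA was quantified, all in cell extracts and in triplicate.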

HIV-1 in CD4+ HeLa cells = experiment: CD4+ HeLa HIV-1 inhibitory FACS assay; assay type: cell-based; details: Human immunodeficiency virus 1, HeLa, 48 h, read-out: HIV-1 HeLa cells IC50
[7] = test system: Huh7 cells transfected with HBV DNA; experiment: HBV antiviral assay in cells transfected with HBV DNA; assay type: cell-based; details: test/control value, day 3, 2 µM
How it was run: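 Huh7 cells were transfected with HBV DNA (8 μg) in the presence of 2 μM test compound or DMSO. On day 3, de novo HBsAg in cell extracts or supernatants was quantified by ELISA in triplicate. A test/control value was calculated from these readings.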

[8] = test system: HCV Huh7 Gt2a replicon (JFH-1); experiment: HCV replicon antiviral assay, genotype 2a; assay type: cell-based; details: Hepatitis C virus, Huh-7, 72 h, read-out: HCV Huh7 Gt2a replicon EC50
How it was run: as §1

[9] = test system: HCV Gt1b replicon in Huh 5-2 cells; experiment: HCV antiviral assay Huh 5-2; assay type: cell-based; details: Hepatitis C virus, Huh-5-2, 96 h, read-out: HCV Huh5.2 Gt1b replicon EC50
How it was run: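 Huh 5-2 cells seeded at 6.5 × 10³/well in DMEM with 250 μg/ml G418 and held 24 hr at 37°C, 5% CO2. Medium then replaced by 3-fold serial dilutions of test compound in complete DMEM without G418. After 4 days at 37°C, luciferase activity read and expressed as percent of untreated controls.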

[10] = target: HCV NS5A-cyclophilin A complex (Homo sapiens, UniProt P62937); experiment: biochemical
HCV Huh7 Gt1b replicon = experiment: HCV replicon antiviral assay, genotype 1b; assay type: cell-based; details: Hepatitis C virus, Huh-7, 72 h, read-out: HCV Huh7 Gt1b replicon EC50
How it was run: as §1

Sequence of HCV NS5A-cyclophilin A complex (P62937 whole entry, one chain of several): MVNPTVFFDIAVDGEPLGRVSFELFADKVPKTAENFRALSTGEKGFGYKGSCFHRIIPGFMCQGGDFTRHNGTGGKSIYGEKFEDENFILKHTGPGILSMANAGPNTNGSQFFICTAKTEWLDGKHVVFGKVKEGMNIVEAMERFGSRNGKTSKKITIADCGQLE

For `O=C1Nc2ccc(Cl)cc2[C@@](C#CC2CC2)(C(F)(F)F)O1` [efavirenz], the “viral RNA reductions” value (HIV-1 (NL4.3 virus) [1]) is given as 1–4 log10.
In the case of `Nc1nc(=O)n([C@@H]2CS[C@H](CO)O2)cc1F` [emtricitabine], the “viral RNA reductions” value (HIV-1 (NL4.3 virus) [1]) is given as 1–4 log10.
In the case of `Cc1ccnc2c1NC(=O)c1cccnc1N2C1CC1` [nevirapine], the “viral RNA reductions” value (HIV-1 (NL4.3 virus) [1]) is listed as 1–4 log10.
For `COC(=O)N[C@H](C(=O)N[C@@H](Cc1ccccc1)[C@@H](O)CN(Cc1ccc(-c2ccccn2)cc1)NC(=O)[C@@H](NC(=O)OC)C(C)(C)C)C(C)(C)C` [atazanavir], the “viral RNA reductions” value (HIV-1 (NL4.3 virus) [1]) is listed as 1–4 log10.
In the case of `C/C=C/C[C@@H](C)[C@@H](O)[C@H]1C(=O)N[C@@H](CC)C(=O)N(C)[C@H](C)C(=O)N(CC)[C@@H](C(C)C)C(=O)N[C@@H](C(C)C)C(=O)N(C)[C@@H](CC(C)C)C(=O)N[C@@H](C)C(=O)N[C@H](C)C(=O)N(C)[C@@H](CC(C)C)C(=O)N(C)[C@@H](CC(C)C)C(=O)N(C)[C@@H](C(C)C)C(=O)N1C` [Alisporivir], the solubility at 4 h [2] is listed as 15 µM (≈ 18.2 µg/mL), the “overt signs of toxicity” value (HIV-1 (NL4.3 virus) [3]) is listed as “No overt signs of toxicity” and the “mean drop in viral load” value (HIV-1 viral load) is listed as ~ 1 log. The EC50 [4] was 98 ± 11 nM, the CC50 at 3 days (Cytostatic assay) was 11.2 µM and the fraction unbound at 5 h, 1 µM [5] was less than 0.04. The IC50 ([6]; read-out: HBV Huh7 stable HBV DNA IC50) was greater than 10 µM, the IC50 ([6]; read-out: HBV Huh7 stable HBeAg IC50) was greater than 10 µM and the IC50 ([6]; read-out: HBV Huh7 stable HBsAg IC50) was greater than 10 µM. The IC50 (HIV-1 in CD4+ HeLa cells) was 1500 ± 240 nM, the “HBV HepG2 transfected HBsAg T/C d3 at 2uM” value [7] was 18% and the EC50 [8] was 102 ± 8 nM. The EC50 [9] was 96 ± 23 nM, the IC50 [10] was 240 ± 20 nM and the EC50 (HCV Huh7 Gt1b replicon) was 76 ± 5 nM.
